Blank lines part the entries; values can stand above or below the molecule they belong to.
Key:
[1] = species on record: Homo sapiens; assay: Biomagnification factors in human; format: ADME, organism-based; details: in vivo
Method in brief: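 Modelled, not measured: a bioaccumulation model using fugacity D-values (respiration, diet, faeces, urine, metabolism, lactation, growth) gives BMF as fB/fD or CB/CD relative to diet. The Inuit diet is taken as Arctic fish and wildlife (caribou, ringed seal, walrus, beluga) plus southern Canadian agricultural foods, the latter simulated from Great Lakes food chains. KOA is evaluated at 37 °C.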

[2] = Octanol-air partition coefficient, log KOA of the compound; format: physicochemical
[3] = Octanol-water partition coefficient, log KOW of the compound; format: physicochemical
[4] = Biomagnification factors in Diporeia; format: ADME

Compound: Cc1c([N+](=O)[O-])c(C)c([N+](=O)[O-])c(C(C)(C)C)c1[N+](=O)[O-]
BMF [1]: 89 | log KOA [2]: 8.9 | logP ([3]; read-out: LogP): 4.1 | BMF [4]: < 1

Compound: Brc1ccc(Oc2ccc(Br)cc2Br)c(Br)c1
BMF [1]: 98 | log KOA [2]: 9.8 | logP ([3]; read-out: LogP): 6 | BMF [4]: 2.2

Compound: Brc1c(Br)c(Br)c(Oc2c(Br)c(Br)c(Br)c(Br)c2Br)c(Br)c1Br
BMF [1]: 8 | log KOA [2]: 13.1 | logP [3]: 9.9 | BMF [4]: 1

Compound: Brc1ccc(Oc2cc(Br)c(Br)cc2Br)c(Br)c1
BMF [1]: 98 | log KOA [2]: 11.2 | logP ([3]; read-out: LogP): 6.8 | BMF [4]: 2.5

Compound: Clc1cc(Cl)c(-c2cc(Cl)c(Cl)c(Cl)c2Cl)cc1Cl
BMF [1]: 95 | log KOA [2]: 10.9 | logP ([3]; read-out: LogP): 7.5 | BMF [4]: 2.5

Compound: O=S1OC[C@@H]2[C@H](CO1)[C@@]1(Cl)C(Cl)=C(Cl)[C@@]2(Cl)C1(Cl)Cl (stereo partly specified)
BMF [1]: 23 | log KOA [2]: 7.1 | logP ([3]; read-out: LogP): 3.7 | BMF [4]: < 1

Compound: Clc1cc(Cl)c(Cl)cc1Cl
BMF [1]: 5.9 | log KOA [2]: 6.3 | logP ([3]; read-out: LogP): 4.7 | BMF [4]: < 1

Compound: Clc1cc(Cl)cc(Cl)c1 [1,3,5-TRICHLOROBENZENE]
BMF [1]: < 1 | log KOA [2]: 4.7 | logP ([3]; read-out: LogP): 3.5 | BMF [4]: < 1

Compound: Clc1cc(Cl)c(-c2cc(Cl)c(Cl)cc2Cl)cc1Cl [2,2',4,4',5,5'-HEXACHLOROBIPHENYL]
BMF [1]: 96 | log KOA [2]: 9.6 | logP ([3]; read-out: LogP): 7.5 | BMF [4]: 2.5

Compound: Cl[C@H]1[C@H](Cl)[C@@H](Cl)[C@H](Cl)[C@@H](Cl)[C@@H]1Cl [BETA-HEXACHLOROCYCLOHEXANE]
BMF [1]: 84 | log KOA [2]: 8.9 | logP ([3]; read-out: LogP): 3.8 | BMF [4]: < 1

Compound: OC(c1ccc(Cl)cc1)(c1ccc(Cl)cc1)C(Cl)(Cl)Cl [DICOFOL]
BMF [1]: 76 | log KOA [2]: 8.9 | logP ([3]; read-out: LogP): 3.5 | BMF [4]: < 1

Compound: ClC1=C(Cl)[C@]2(Cl)[C@@H]3[C@@H]4C[C@@H]([C@H]5O[C@@H]45)[C@@H]3[C@@]1(Cl)C2(Cl)Cl [DIELDRIN]
BMF [1]: 93 | log KOA [2]: 8.8 | logP ([3]; read-out: LogP): 5.4 | BMF [4]: 1.7

Compound: ClC(Cl)=C(Cl)C(Cl)=C(Cl)Cl [HEXACHLOROBUTADIENE]
BMF [1]: < 1 | log KOA [2]: 3.9 | logP ([3]; read-out: LogP): 4.5 | BMF [4]: < 1

Compound: ClC1(Cl)C2(Cl)C3(Cl)C4(Cl)C(Cl)(Cl)C5(Cl)C3(Cl)C1(Cl)C5(Cl)C24Cl (stereo unspecified) [MIREX]
BMF [1]: 82 | log KOA [2]: 9.6 | logP ([3]; read-out: LogP): 8.1 | BMF [4]: 1

BMF [1]: 16 | log KOA [2]: 6.9 | logP ([3]; read-out: LogP): 5 | BMF [4]: < 1
Compound: Clc1cc(Cl)c(Cl)c(Cl)c1Cl [PENTACHLOROBENZENE]

Compound: Clc1c(Cl)c(Cl)c(Cl)c(Cl)c1Cl [PERCHLOROBENZENE]
BMF [1]: 55 | log KOA [2]: 7.7 | logP ([3]; read-out: LogP): 5.5 | BMF [4]: 1.8

Compound: C=Cc1ccccc1 [STYRENE]
BMF [1]: < 1 | log KOA [2]: 4.9 | logP ([3]; read-out: LogP): 2.5 | BMF [4]: < 1

Compound: O=S(=O)(c1ccc(Cl)cc1)c1cc(Cl)c(Cl)cc1Cl [TETRADIFON]
BMF [1]: 97 | log KOA [2]: 11.4 | logP ([3]; read-out: LogP): 4.6 | BMF [4]: < 1

Compound: CCCN(CCC)c1c([N+](=O)[O-])cc(C(F)(F)F)cc1[N+](=O)[O-] [TRIFLURALIN]
BMF [1]: 28 | log KOA [2]: 7.2 | logP ([3]; read-out: LogP): 4.4 | BMF [4]: < 1

Source: ChEMBL document CHEMBL1143755, “Food web-specific biomagnification of persistent organic pollutants” (Science, 2007)
